Measured values published in publication PMC6993754 (Pharmacology Research & Perspectives, 2020).

B1: recombinant CYP2J2 (Homo sapiens) (protein)
chain: MLAAMGSLAAALWAVVHPRTLLLGTVAFLLAADFLKRRRPKNYPPGPWRLPFLGNFFLVDFEQSHLEVQLFVKKYGNLFSLELGDISAVLITGLPLIKEALIHMDQNFGNRPVTPMREHIFKKNGLIMSSGQAWKEQRRFTLTALRNFGLGKKSLEERIQEEAQHLTEAIKEENGQPFDPHFKINNAVSNIICSITFGERFEYQDSWFQQLLKLLDEVTYLEASKTCQLYNVFPWIMKFLPGPHQTLFSNWKKLKLFVSHMIDKHRKDWNPAETRDFIDAYLKEMSKHTGNPTSSFHEENLICSTLDLFFAGTETTSTTLRWALLYMALYPEIQEKVQAEIDRVIGQGQQPSTAARESMPYTNAVIHEVQRMGNIIPLNVPREVTVDTTLAGYHLPKGTMILTNLTALHRDPTEWATPDTFNPDHFLENGQFKKREAFMPFSIGKRACLGEQLARTELFIFFTSLMQKFTFRPPNNEKLSLKFRMGITISPVSHRLCAVPQV

Columns and labels:
[1] = system: human brain microsomes (HBMs); assay: Screening of STS‐135 oxidative metabolism with HBMs; type: in vitro ADME; conditions: STS‐135 50 µmol/L
How it was run: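 Pooled 50-donor human brain microsomes with test compound (50 µmol/L, 2% DMSO) in 0.1 mol/L KPO₄, pH 7.4. Stopped with equal-volume ethanol, centrifuged; UPLC-UV at 300 nm for M21/M25. No-substrate, no-protein and no-NADPH controls; triplicate; nmol/mg protein/min.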

[2] = Time‐dependent metabolism of STS‐135 in genotyped HLMs CYP3A5*1/*1; type: in vitro ADME; conditions: human, genotyped CYP3A5*1/*1 human liver microsomes, pH 7.4
How it was run: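 CYP3A5-genotyped human liver microsomes (*1/*1 or *3/*3) incubated with test compound in 0.1 mol/L KPO₄, pH 7.4, with NADPH-regenerating system at 37°C. Sampled at 0, 10, 20, 30, 45, 60, 90 and 120 min, ethanol-stopped, centrifuged and analysed by UPLC-UV (300 nm) for parent depletion. Half-life determined directly by linear regression; triplicate reactions.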

recombinant CYP2J2 = target: T1, recombinant CYP2J2 (Homo sapiens, UniProt P51589)
T1 sequence (P51589 1-502): B1 chain

human hepatocytes = conditions: oxidation, hydrolysis, and glucuronidation; cited from earlier work
CB1 receptor = conditions: cited from earlier work
CB2 receptor = conditions: cited from earlier work
not read = substrate: O=C(NC12CC3CC(CC(C3)C1)C2)c1cn(CCCCCF)c2ccccc12; assay: not read; conditions: 37.0 °C

| Molecule | Specific activity, formation of M21 [1] | Specific activity, formation of M25 [1] | half-life [2] | K m, production of M25 (Figure 6 legend) (recombinant CYP2J2) | Number of metabolites formed (human hepatocytes) | Agonist activity at CB1 receptor (CB1 receptor) | Agonist activity at CB2 receptor (CB2 receptor) | Km (not read) | Vmax (not read) |
| --- | --- | --- | --- | --- | --- | --- | --- | --- | --- |
| O=C(NC12CC3CC(CC(C3)C1)C2)c1cn(CCCCCF)c2ccccc12 [STS‐135, N‐(adamantan‐1‐yl)‐1‐(5‐fluoropentyl)‐1H‐indole‐3‐carboxamide] | no detectable metabolites | no detectable metabolites | 21.1 min | 11.2389 ± 1.733 | 29 metabolites | potent agonist | potent agonist | – | – |
| B1 | – | – | – | – | – | – | – | 11.2 ± 1.7 µM | 17.2 ± 0.5 pmol/min/mg protein |
